Data as given in ChEMBL document CHEMBL1208768, “Synthesis, selective anti-Helicobacter pylori activity, and cytotoxicity of novel N-substituted-2-oxo-2H-1-benzopyran-3-carboxamides” (Bioorg Med Chem Lett, 2010).
Converted amounts (≈) assume the structure as drawn. The source made the active and inactive calls. No cut-off for these calls is given here.

Legend:
[1] = test system: Klebsiella pneumoniae; assay: Antibacterial activity against Klebsiella pneumoniae after 18 to 22 hrs by broth microdilution method; type: functional
Summary of the method: (§1)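 Clinical respiratory-tract isolates from patients, subcultured for purity and identified conventionally. Broth microdilution per NCCLS in Mueller–Hinton II broth; each plate had growth controls (bacteria, no compound) and medium-only controls. Incubation 18–22 h at 35 °C. MIC taken as the lowest concentration giving complete growth inhibition by unaided eye.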

[2] = test system: Staphylococcus hominis; assay: Antibacterial activity against Staphylococcus hominis after 18 to 22 hrs by broth microdilution method; type: functional; summary of the method: as §1
[3] = Cytotoxicity against human EAhy926 cells assessed as cell survival at 0.5 ug/mL after 24 hrs by trypan blue exclusion assay; type: cell-based, EA.hy 926; details: read-out: Survival
Summary of the method: (§2)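 EAhy cells in DMEM (high glucose) with 10% FBS, at 1 × 10⁵/mL in exponential growth and 60–70% confluent, were exposed 24 h at 37 °C to compounds from DMSO stocks (final DMSO ≤0.5%). Controls were cells alone or with DMSO, and 1 mM sodium nitroprusside as positive control. Cells were scraped, mixed 1:1 with 0.4% Trypan blue and counted on a hemocytometer by two operators. Result given as % viable cells.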

[4] = Cytotoxicity against human EAhy926 cells assessed as cell survival at 0.05 ug/mL after 24 hrs by trypan blue exclusion assay; type: cell-based, EA.hy 926; details: read-out: Survival; summary of the method: as §2
[5] = test system: Enterococcus faecalis; assay: Antibacterial activity against Streptococcus faecalis after 18 to 22 hrs by broth microdilution method; type: functional; summary of the method: as §1
[6] = test system: Enterobacter; assay: Antibacterial activity against Enterobacter after 18 to 22 hrs by broth microdilution method; type: functional; summary of the method: as §1
[7] = test system: Staphylococcus epidermidis; assay: Antibacterial activity against Staphylococcus epidermidis after 18 to 22 hrs by broth microdilution method; type: functional; summary of the method: as §1
[8] = test system: Pichia kudriavzevii; assay: Antifungal activity against Candida krusei after 24 hrs by broth microdilution method; type: functional
Summary of the method: (§3)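 Candida isolates from respiratory-tract specimens, tested by NCCLS broth microdilution in Sabouraud dextrose broth. Serial compound dilutions inoculated to 10³/mL, with fungus-only and medium-only controls. Incubated 24 h at 37 °C. MIC was the lowest concentration with complete visible growth inhibition.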

[9] = test system: Helicobacter pylori; assay: Antibacterial activity against metronidazole-resistant Helicobacter pylori isolate 20 after 72 hrs by agar dilution method; type: functional; details: isolate 20, 72 h
Summary of the method: (§4)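 H. pylori clinical isolates (ATCC 43504 control each session) stored at -80 °C and subcultured twice on Columbia agar with 10% horse serum and 0.25% yeast extract. Suspensions of 0.5 McFarland were spotted by Steer's replicator at about 5 × 10⁵ CFU/spot onto agar with twofold compound dilutions. Plates were incubated 72 h at 37 °C in 10% CO₂. MIC was the lowest concentration without visible growth.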

[10] = test system: Staphylococcus aureus; assay: Antibacterial activity against Staphylococcus aureus after 18 to 22 hrs by broth microdilution method; type: functional; summary of the method: as §1
[11] = test system: Helicobacter pylori; assay: Antibacterial activity against metronidazole-resistant Helicobacter pylori isolate 18 after 72 hrs by agar dilution method; type: functional; details: isolate 18, 72 h; summary of the method: as §4
[12] = test system: [Candida] sake; assay: Antifungal activity against Candida sake after 24 hrs by broth microdilution method; type: functional; details: Fermentozyma sake; summary of the method: as §3
[13] = test system: Klebsiella oxytoca; assay: Antibacterial activity against Klebsiella oxytoca after 18 to 22 hrs by broth microdilution method; type: functional; summary of the method: as §1
[14] = Cytotoxicity against human EAhy926 cells assessed as cell survival at 5 ug/mL after 24 hrs by MTT assay; type: cell-based, EA.hy 926; details: read-out: Survival
[15] = test system: Helicobacter pylori; assay: Antibacterial activity against metronidazole-resistant Helicobacter pylori NCTC 11637 after 72 hrs by agar dilution method; type: functional; details: NCTC 11637, 72 h; summary of the method: as §4
[16] = test system: Staphylococcus haemolyticus; assay: Antibacterial activity against Staphylococcus haemolyticus after 18 to 22 hrs by broth microdilution method; type: functional; summary of the method: as §1
[17] = test system: Helicobacter pylori; assay: Antibacterial activity against Helicobacter pylori ATCC 43504 clinical isolates after 72 hrs by agar dilution method; type: functional; details: ATCC 43504, 72 h
Summary of the method: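 Agar dilution per NCCLS. Twenty clinical strains from duodenal ulcer or gastritis patients, with ATCC 43504 as control in each session, were subcultured twice on Columbia agar plus 10% horse serum and 0.25% yeast extract (72 h, 37 °C, 10% CO₂). Inoculum of 0.5 McFarland in Wilkins Chalgren broth, about 5 × 10⁵ CFU/spot by Steer's replicator. Plates held twofold compound dilutions down to 0.0039 µg/mL and were incubated 72 h at 37 °C, 10% CO₂. MIC was the lowest concentration inhibiting visible growth.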

[18] = test system: Proteus vulgaris; assay: Antibacterial activity against Proteus vulgaris after 18 to 22 hrs by broth microdilution method; type: functional; summary of the method: as §1
[19] = Cytotoxicity against human EAhy926 cells assessed as cell survival at 50 ug/mL after 24 hrs by trypan blue exclusion assay; type: cell-based, EA.hy 926; details: read-out: Survival; summary of the method: as §2
[20] = test system: Klebsiella aerogenes; assay: Antibacterial activity against Enterobacter aerogenes after 18 to 22 hrs by broth microdilution method; type: functional; summary of the method: as §1
[21] = Cytotoxicity against human EAhy926 cells assessed as cell survival at 5 ug/mL after 24 hrs by trypan blue exclusion assay; type: cell-based, EA.hy 926; details: read-out: Survival; summary of the method: as §2
[22] = test system: Escherichia coli; assay: Antibacterial activity against Escherichia coli after 18 to 22 hrs by broth microdilution method; type: functional; summary of the method: as §1
[23] = test system: Candida albicans; assay: Antifungal activity against Candida albicans after 24 hrs by broth microdilution method; type: functional; summary of the method: as §3
[24] = test system: AGS; assay: Antiinflammatory activity in human AGS cells assessed as inhibition of IL-8 production at 0.5 ug/mL after 24 hrs; type: functional, cell-based
Summary of the method: (§5)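 AGS gastric adenocarcinoma cells were grown in F-12K with 10% FBS. They were seeded at 1 × 10⁵/mL for 24 h, preincubated 1 h with compound at 5 or 0.5 µg/mL, then exposed to H. pylori.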

[25] = test system: Helicobacter pylori; assay: Antibacterial activity against metronidazole-resistant Helicobacter pylori isolate 8 after 72 hrs by agar dilution method; type: functional; details: isolate 8, 72 h; summary of the method: as §4
[26] = test system: Citrobacter freundii; assay: Antibacterial activity against Citrobacter freundii after 18 to 22 hrs by broth microdilution method; type: functional; summary of the method: as §1
[27] = test system: AGS (Homo sapiens); assay: Cytotoxicity against human AGS cells assessed as cell survival at 50 ug/mL after 24 hrs by MTT assay
[28] = Cytotoxicity against human EAhy926 cells assessed as cell survival at 0.5 ug/mL after 24 hrs by MTT assay; type: cell-based, EA.hy 926; details: read-out: Survival
[29] = test system: AGS; assay: Antiinflammatory activity in human AGS cells assessed as inhibition of IL-8 production at 5 ug/mL after 24 hrs; type: functional, cell-based; summary of the method: as §5
[30] = test system: Helicobacter pylori; assay: Antibacterial activity against metronidazole-resistant Helicobacter pylori isolate 1 after 72 hrs by agar dilution method; type: functional; details: isolate 1, 72 h; summary of the method: as §4

Compound	MIC [1] [µg/mL]	MIC [2] [µg/mL]	viability at 24 h, 0.05 ug/mL [4] [%]	MIC [5] [µg/mL]	MIC [6] [µg/mL]	MIC [7] [µg/mL]	MIC [8] [µg/mL]	MIC [9] [µg/mL]	MIC [10] [µg/mL]	MIC [11] [µg/mL]	MIC [12] [µg/mL]	MIC [13] [µg/mL]	viability at 24 h, 5 ug/mL [14] [%]	MIC [15] [µg/mL]	MIC [16] [µg/mL]	MIC50 [17] [µg/mL]	MIC90 [17] [µg/mL]	MIC [18] [µg/mL]	viability at 24 h, 50 ug/mL [19] [%]	MIC [20] [µg/mL]	other results
CCOC(=O)c1ccc(NC(=O)c2cc3cc(Br)cc(Cl)c3oc2=O)cc1	> 128	> 128	94	> 128	> 128	> 128	> 128	8 (≈ 17.8 µM)	> 128	8 (≈ 17.8 µM)	> 128	> 128	75	16 (≈ 35.5 µM)	> 128	8 (≈ 17.8 µM)	16 (≈ 35.5 µM)	> 128	58	> 128	viability at 24 h, 0.5 ug/mL [3]: 86%; viability at 24 h, 5 ug/mL [21]: 71%; MIC [22]: > 128 µg/mL; MIC [23]: > 128 µg/mL; inhibition [24]: inactive; MIC [25]: 4 µg/mL (≈ 8.88 µM); MIC [26]: > 128 µg/mL; viability at 24 h, 50 ug/mL [27]: 64%; viability at 24 h, 0.5 ug/mL [28]: 98%; inhibition [29]: inactive; MIC [30]: 8 µg/mL (≈ 17.8 µM)
CCOC(=O)c1ccc(NC(=O)c2cc3cc(OC)ccc3oc2=O)cc1	> 128	> 128	72	> 128	> 128	> 128	> 128	4 (≈ 10.9 µM)	> 128	4 (≈ 10.9 µM)	> 128	> 128	58	4 (≈ 10.9 µM)	> 128	4 (≈ 10.9 µM)	8 (≈ 21.8 µM)	> 128	36	> 128	viability at 24 h, 0.5 ug/mL [3]: 67%; viability at 24 h, 5 ug/mL [21]: 42%; MIC [22]: > 128 µg/mL; MIC [23]: > 128 µg/mL; inhibition [24]: inactive; MIC [25]: 4 µg/mL (≈ 10.9 µM); MIC [26]: > 128 µg/mL; viability at 24 h, 50 ug/mL [27]: 41%; viability at 24 h, 0.5 ug/mL [28]: 98%; inhibition [29]: inactive; MIC [30]: 8 µg/mL (≈ 21.8 µM)
COc1ccc2oc(=O)c(C(=O)Nc3ccc(C(=O)O)cc3)cc2c1	> 128	> 128	85	> 128	> 128	> 128	> 128	4 (≈ 11.8 µM)	> 128	4 (≈ 11.8 µM)	> 128	> 128	99	4 (≈ 11.8 µM)	> 128	4 (≈ 11.8 µM)	8 (≈ 23.6 µM)	> 128	62	> 128	viability at 24 h, 5 ug/mL [21]: 69%; MIC [22]: > 128 µg/mL; MIC [23]: > 128 µg/mL; inhibition [24]: inactive; MIC [25]: 4 µg/mL (≈ 11.8 µM); MIC [26]: > 128 µg/mL; viability at 24 h, 0.5 ug/mL [28]: 99%; inhibition [29]: inactive; MIC [30]: 8 µg/mL (≈ 23.6 µM)
